Measurements gathered from unrelated publications.
Compare with care: the assays were run in different laboratories.
Matrix: plasma

The AUC(0-inf) of COc1cc(-c2cc(C(C)=O)n3ccccc23)c(OC)cc1Cn1ccnc1 is reported as 4300 ng·h/mL (male Sprague-Dawley rat; intravenous; 5 mg/kg).
The AUC(0-inf) of CCCc1nc2c(C)cc(-c3nc4ccccc4n3C)cc2n1Cc1ccc(-c2ccccc2C(=O)O)cc1 is reported as 1950 ng·h/mL (male Sprague-Dawley rat; oral; 8 mg/kg; single dose).
The AUC(0-inf) of CC(=O)O[C@@H]1CC[C@@]2(C)[C@@H](CC[C@]3(C)[C@@H]2C(=O)C=C2[C@@H]4[C@@H](C)[C@H](C)CC[C@]4(C)CC[C@]23C)[C@@]1(C)C(=O)O is reported as 50200 ng·h/mL (female Wistar rat; oral; 1 mg/kg; single dose).
O=C1CCC(N2Cc3cc(C4CCN(Cc5ccccc5)CC4)ccc3C2=O)C(=O)N1 (stereo not shown) gave an AUC(0-inf) of 325 ng·h/mL (male Sprague-Dawley rat; intravenous; 1 mg/kg).
The AUC(0-inf) of C[C@H]1Oc2cc(cnc2N)-c2c(nn(C)c2C#N)CN(C)C(=O)c2ccc(F)cc21 is reported as 3840 ng·h/mL (male Sprague-Dawley rat; oral; 10 mg/kg; single dose).
For C1=C/COCc2cc(ccc2OCCN2CCCC2)Nc2nccc(n2)-c2cccc(c2)COC/1, the AUC(0-inf) was 3320 ng·h/mL (male Sprague-Dawley rat; oral; 36 mg/kg).
Cc1nc(Nc2ncc(C(=O)Nc3c(C)cccc3Cl)s2)cc(N2CC[C@H](O)C2)n1 gave an AUC(0-inf) of 2.71 µM·h (male Sprague-Dawley rat; oral; 5 mg/kg; single dose).
COc1ccc(N(Cc2csc(-c3ccccc3)n2)C(=O)CCCCCC(=O)NO)cc1 gave an AUC(0-inf) of 30.7 ng·h/mL (female Sprague-Dawley rat; intravenous; 5 mg/kg).
The AUC(0-inf) of CONC(=O)c1cccc2c1cc(C)n2-c1nc2c(c(NCc3ccccc3)n1)CCCN2 is reported as 32.5 ng·h/mL (male Sprague-Dawley rat; intravenous; 1 mg/kg; single dose).
For Cn1c(=O)c2[nH]cnc2n(C)c1=O, the AUC(0-inf) was 59400 ng·h/mL (male Sprague-Dawley rat; intravenous; 22.5 mg/kg).
With CC[C@@H]([C@H](C)O)n1ncn(-c2ccc(N3CCN(c4ccc(OC[C@@H]5CO[C@@](Cn6cncn6)(c6ccc(F)cc6F)C5)cc4)CC3)cc2)c1=O the AUC(0-inf) was 10200 ng·h/mL (Sprague-Dawley rat; oral; 40 mg/kg).
The AUC(0-inf) of COc1nc(-c2cccc(-c3ccccc3)c2C)ccc1CNCCNC(=O)CCCCCCCCCCC(=O)N1CCN(CCNC(=O)c2cc3c(=O)n4cccc(C)c4nc3n(CCc3cccs3)c2=N)CC1 is reported as 1640 ng·h/mL (male Sprague-Dawley rat; intravenous; 2 mg/kg).
CCOc1c([C@H](C)n2nc(C)c3c(N)ncnc32)cc(Cl)c(F)c1[C@@H]1CNC(=O)C1 has an AUC(0-inf) of 4610 ng·h/mL (male Sprague-Dawley rat; oral; 2 mg/kg; single dose).
